Several values for one entry are separate records, joined by “and”; a condition that tells them apart may be missing. Identical values can stand only once.
Key:
Liver microsomes = experiment: Intrinsic clearance in human liver microsomes assessed per mg of protein by liquid chromatography-mass spectrometry; format: ADME, Microsome
Method in brief: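 Compound is incubated with human liver microsomes and NADPH, and parent loss is followed by LC-MS. Concentration versus time is fitted to exponential decay to give the first-order depletion rate constant. In vitro CLint and predicted hepatic extraction ratio are calculated from that constant.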

[1] = Dissociation constant, pKa of the compound; format: physicochemical
[2] = Distribution coefficient, log D of the compound at pH 7.4; format: physicochemical; conditions: octanol/water
[3] = Solubility of the compound at pH 6.5; format: physicochemical; conditions: buffer
[4] = Solubility of the compound at pH 2; format: physicochemical; conditions: buffer
[5] = system: Trypanosoma brucei rhodesiense; experiment: Antitrypanosomal activity against Trypanosoma brucei rhodesiense STIB900 bloodstream forms; format: functional, organism-based
Trypanosoma cruzi = experiment: Antiprotozoal activity against Trypanosoma cruzi Tulahuen C2C4 amastigotes; format: functional, organism-based
[6] = Cytotoxicity against rat L6 cells; format: cell-based
Trypanothione reductase [7] = biological target: T1, Trypanothione reductase (Trypanosoma cruzi, UniProt P28593); experiment: Inhibition of Trypanosoma cruzi X10/1 trypanothione reductase assessed as inhibition of thionitrobenzoate formation by microplate reader analysis
Method in brief: (§1)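 Recombinant T. cruzi TR (Silvio X10/1) coupled to DTNB-driven trypanothione regeneration. Enzyme (20 mU/ml), 12 μM T[S]2 and 200 μM DTNB in pH 7.5 HEPES/EDTA/BSA/Tween 20 buffer are preincubated ≥15 min at room temperature with compound. The reaction is started with 300 μM NADPH. Final conditions are 6 μM T[S]2, 100 μM DTNB and 150 μM NADPH. TNB absorbance at 410 nm is read for 12.5 min. Titrations are run in triplicate.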

Leishmania donovani = experiment: Antiprotozoal activity against Leishmania donovani MHOM/ET/67/L82 amastigotes; format: functional, organism-based
Plasmodium falciparum = experiment: Antiplasmodial activity against Plasmodium falciparum 3D7 erythrocytic stage; format: functional, organism-based
Trypanothione reductase [8] = biological target: T1, Trypanothione reductase; experiment: Inhibition of Trypanosoma cruzi trypanothione reductase assessed as inhibition of thionitrobenzoate formation by microplate reader analysis; method in brief: as §1
[9] = biological target: Glutathione reductase (Homo sapiens); experiment: Inhibition of human glutathione reductase
[10] = Cytotoxicity against human HT-29 cells; format: cell-based

T1 sequence (P28593 whole entry): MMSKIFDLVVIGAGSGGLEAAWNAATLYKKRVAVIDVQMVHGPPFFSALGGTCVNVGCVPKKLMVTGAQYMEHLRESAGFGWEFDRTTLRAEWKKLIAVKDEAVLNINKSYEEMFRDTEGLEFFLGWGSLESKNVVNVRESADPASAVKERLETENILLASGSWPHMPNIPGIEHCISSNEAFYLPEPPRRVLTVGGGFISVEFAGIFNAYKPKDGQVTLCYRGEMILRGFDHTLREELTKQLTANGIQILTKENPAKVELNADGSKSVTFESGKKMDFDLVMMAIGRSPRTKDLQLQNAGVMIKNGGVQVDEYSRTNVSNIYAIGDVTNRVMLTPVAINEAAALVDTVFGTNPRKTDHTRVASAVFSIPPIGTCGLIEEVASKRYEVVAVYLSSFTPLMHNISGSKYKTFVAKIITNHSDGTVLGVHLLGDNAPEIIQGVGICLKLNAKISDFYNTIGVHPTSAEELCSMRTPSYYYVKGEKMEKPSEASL

Row | SMILES | IC50 [5] [µM] | IC50 (Trypanosoma cruzi) [µM] | CC50 [6] [µM] | IC50 (Trypanothione reductase [7]) [µM] | IC50 (Leishmania donovani) [µM] | IC50 (Plasmodium falciparum) [µM] | also measured
1 | CCc1ccc2c(C)nc(NC3=NC(C)(C)C=C(C)N3)nc2c1 |  |  |  |  |  |  | CL (Liver microsomes): 90 µL/min/mg; pKa [1]: 2.4; logD [2]: 0.7; solubility [3]: > 100 µM; solubility [4]: > 100 µM
2 | CN1C2CCC1CC(=NOC(c1ccccc1)c1ccc(Cl)cc1)C2 (configuration not stated) | 3 | 0.1 | 35 | 33 | > 30 | 8 | CL (Liver microsomes): 31 µL/min/mg; pKa [1]: 8.34; logD [2]: 2.9; solubility [3]: > 100 µM; solubility [4]: > 100 µM
3 | CSc1nncc(-c2ccccc2)n1 |  |  |  | > 100 |  |  | 
4 | S=C(Nc1ccccc1)NC1CCN(Cc2ccccc2)CC1 |  |  |  |  |  |  | IC50 (Trypanothione reductase [8]): 33 µM
5 | S=C(Nc1cccnc1)NC1CCN(Cc2ccccc2)CC1 | 15 | > 30 | 90 | 2 | > 30 | 8.6 | IC50 (Trypanothione reductase [8]): 1 µM and 3 µM
6 | CN1/C(=C/C=C2\C=Nc3ccccc32)C=Cc2ccccc21 | 0.1 | 6 | 14 | 23 | 3 | 0.2 | 
7 | CCCNC(=S)NC1CCN(Cc2ccccc2)CC1 |  |  |  |  |  |  | IC50 (Trypanothione reductase [8]): > 100 µM
8 | O=C(Nc1cccnc1)NC1CCN(Cc2ccccc2)CC1 |  |  |  |  |  |  | IC50 (Trypanothione reductase [8]): > 100 µM
9 | CCN1CCC(NC(=S)Nc2cccnc2)CC1 |  |  |  |  |  |  | IC50 (Trypanothione reductase [8]): > 100 µM
10 | CSc1nncc(-c2cnc(SC)c3c2CCCC3)n1 |  |  |  | > 100 |  |  | 
11 | CCc1ccc2c(C)nc(NC3=NC(C)(C)CC(C)=N3)nc2c1 |  |  |  | 32 |  |  | CL (Liver microsomes): 90 µL/min/mg; pKa [1]: 2; logD [2]: 3.6; solubility [3]: > 100 µM; solubility [4]: > 100 µM
12 | CCOc1ccc2c(C)nc(NC3=NC(C)(C)CC(C)=N3)nc2c1 |  |  |  | 28 |  |  | 
13 | Cc1cc(C)c2nc(Nc3nc(C)c(C)c(O)n3)nc(C)c2c1 |  |  |  | > 100 |  |  | 
14 | Cc1cc(C)c2c(C)nc(Nc3nc(C)cc(C)n3)nc2c1 | 27 | 8 | 11 | > 100 | 32 | 4 | 
15 | Cc1ccc2nc(Nc3nc(C)cc(C)n3)nc(C)c2c1 |  |  |  | > 100 |  |  | 
16 | Cc1cc(C)c2nc(NC(=N)N)nc(C)c2c1 |  |  |  | > 100 |  |  | 
17 | N=c1n(CCOc2ccccc2)c2ccccc2n1CCN1CCCCC1 | 0.6 | 19 |  | 9 | > 30 | 2 | IC50 [9]: > 100 µM; CC50 [10]: 42 µM
18 | CC1=CC(C)(C)N=C(Nc2nc(C)c3cc(C)cc(C)c3n2)N1 | 1 | 6 | 10 | 17 | 14 | 2 | 
19 | COc1nncc(-c2cnnc(SC)n2)n1 | 5 | 15 | 30 | 27 | 8 | 0.2 | 
20 | Cc1nc(NC(=N)N)nc2ccccc12 | 39 | 38 | > 64 | > 100 | > 64 | 42 | 
21 | Nc1nc(N)nc(Nc2ccc([As]3SCC(CO)S3)cc2)n1 (configuration not stated) [MELARSOPROL] | 0.017 |  |  |  |  |  | 

From ChEMBL document CHEMBL1649477, “Trypanothione reductase high-throughput screening campaign identifies novel classes of inhibitors with antiparasitic activity” (Antimicrob Agents Chemother, 2009)
